Assay results reported in PMC7401491 (Investigative Ophthalmology & Visual Science, 2020).
Like-named read-outs stand apart in the source and are kept apart here. Ends that are not written are not given here.

B1: cationic antimicrobial protein of 37 kDa (CAP37) (natural protein, human, UniProt P20160 27-248, looked up)
chain: IVGGRKARPRQFPFLASIQNQGRHFCGGALIHARFVMTAASCFQSQNPGVSTVVLGAYDLRRRERQSRQTFSISSMSENGYDPQQNLNDLMLLQLDREANLTSSVTILPLPLQNATVEAGTRCQVAGWGSQRSGGRLSRFPRFVNVTVTPEDQCRPNNVCTGVLTRRGGICNGDGGTPLVCEGLAHGVASFSLGPCGRGPDFFTRVALFRDWIDGVLNNPGP
B3: recombinant human S100 calcium binding protein S100A8 (untagged) (natural protein, UniProt P05109 1-93, looked up)
chain: MLTELEKALNSIIDVYHKYSLIKGNFHAVYRDDLKKLLETECPQYIRKKGADVWFKELDINTDGAVNFQEFLILVIKMGVAAHKKSHEESHKE

Tests used:
[1] = molecular target: CAP37-derived peptide 20-44 5RMP (human); assay: ELISA
[2] = molecular target: T1, CAP37-derived peptide 120-146 WH (human); assay: ELISA
T1 sequence (P20160 146-172 with Q131W R132H, looked up): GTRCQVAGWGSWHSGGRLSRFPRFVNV

[3] = molecular target: T2, CAP37-derived peptide 20-44 (human); assay: ELISA
T2 sequence (P20160 46-70, looked up): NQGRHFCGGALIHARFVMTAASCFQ

[4] = molecular target: CAP37-derived peptide 120-146 WH 5RMP (human); assay: ELISA
TLR4/MD-2 complex = TLR4/MD-2 complex (Homo sapiens, UniProt O00206+Q9Y6Y9); assay: ELISA binding of His-tagged TLR4/MD-2 complex to coated proteins/peptides; details: for Binding of TLR4/MD-2 to coated protein/peptide (in words): ELISA, TLR4/MD-2 at 10 nM, compared with BSA
Procedure, shortened: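 ELISA against coated protein or peptide at 5 µg/ml (PBS pH 7.4; 2 h RT, then 4°C overnight), blocked with 3% BSA/PBST. Recombinant human TLR4/MD-2 complex, both chains His-tagged, 0–100 nM in PBST/0.1% BSA, 70 min at 37°C. Probed with anti-His mAb 1.0 µg/ml, then peroxidase secondary; OD 492 nm. 0-nM values subtracted; Kd derived; compared with BSA. Mean ± SEM, three independent experiments.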

TLR4 = TLR4 (Homo sapiens, UniProt O00206); assay: HEK-Blue hTLR4 stimulation assay; type: cell-based; details: HEK-hTLR4 cells
Procedure, shortened: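 HEK-Blue hTLR4 cells (human TLR4, MD-2, CD14, NF-κB/AP-1-driven SEAP), passages 3–15, detached with warm PBS and suspended serum-free at 1.4 × 10^5 cells/ml. Test compound in nuclease-free water at final 10 nM–100 µM; 24 h, 37°C, 5% CO2. SEAP read with Quanti-Blue, 3 h, OD 630 nm, normalised to BCA protein. Untreated background subtracted; expressed as % of 50-nM S100A9. Three experiments in triplicate.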

[5] = tested on: TLR4 activation by S100A9; assay: HEK-Blue hTLR4 assay, effect on activation of TLR4 by 10-nM S100A9; type: cell-based, human
S100A8 = assay: ELISA binding of CAP37 to S100A8; set-up: species or system human; details: data not shown
[6] = molecular target: T3, recombinant human TLR4/myeloid differentiation factor 2 (MD-2) complex (human, UniProt O00206 24-631; Q9Y6Y9 19-160); assay: ELISA
[7] = molecular target: CAP37-derived peptide 20-44 5RMP (human); assay: ELISA; remark: listed apart in the source
[8] = molecular target: T1, CAP37-derived peptide 120-146 WH (human); assay: ELISA; remark: listed apart in the source
[9] = molecular target: T2, CAP37-derived peptide 20-44 (human); assay: ELISA; remark: listed apart in the source
[10] = molecular target: CAP37-derived peptide 120-146 WH 5RMP (human); assay: ELISA; remark: listed apart in the source
[11] = molecular target: B1; assay: ELISA
[12] = molecular target: B3; assay: ELISA
[13] = molecular target: T3, recombinant human TLR4/myeloid …; assay: ELISA; remark: listed apart in the source

Sequence of TLR4/MD-2 complex (O00206 24-631 limits assumed): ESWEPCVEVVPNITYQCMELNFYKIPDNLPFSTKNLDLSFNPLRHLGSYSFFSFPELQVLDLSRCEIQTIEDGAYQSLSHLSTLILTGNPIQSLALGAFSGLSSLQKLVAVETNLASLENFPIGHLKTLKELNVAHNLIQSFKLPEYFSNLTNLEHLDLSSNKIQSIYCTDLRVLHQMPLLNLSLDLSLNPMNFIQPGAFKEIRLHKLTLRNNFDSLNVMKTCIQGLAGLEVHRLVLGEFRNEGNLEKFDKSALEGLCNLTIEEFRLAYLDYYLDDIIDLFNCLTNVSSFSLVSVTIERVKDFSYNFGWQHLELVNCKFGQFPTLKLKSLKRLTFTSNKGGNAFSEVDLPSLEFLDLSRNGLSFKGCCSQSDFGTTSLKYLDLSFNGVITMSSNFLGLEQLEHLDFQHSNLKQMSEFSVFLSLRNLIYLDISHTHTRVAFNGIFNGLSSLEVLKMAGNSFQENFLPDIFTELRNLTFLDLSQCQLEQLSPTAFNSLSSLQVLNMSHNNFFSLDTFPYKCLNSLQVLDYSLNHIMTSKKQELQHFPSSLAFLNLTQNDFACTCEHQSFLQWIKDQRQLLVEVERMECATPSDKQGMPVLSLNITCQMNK
Sequence of TLR4/MD-2 complex (Q9Y6Y9 17-160 partner limits assumed): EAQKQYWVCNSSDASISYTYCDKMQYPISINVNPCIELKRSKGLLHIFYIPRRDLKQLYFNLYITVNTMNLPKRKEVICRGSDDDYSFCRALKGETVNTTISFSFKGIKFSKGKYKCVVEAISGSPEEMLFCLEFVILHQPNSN
Sequence of TLR4 (O00206 24-839): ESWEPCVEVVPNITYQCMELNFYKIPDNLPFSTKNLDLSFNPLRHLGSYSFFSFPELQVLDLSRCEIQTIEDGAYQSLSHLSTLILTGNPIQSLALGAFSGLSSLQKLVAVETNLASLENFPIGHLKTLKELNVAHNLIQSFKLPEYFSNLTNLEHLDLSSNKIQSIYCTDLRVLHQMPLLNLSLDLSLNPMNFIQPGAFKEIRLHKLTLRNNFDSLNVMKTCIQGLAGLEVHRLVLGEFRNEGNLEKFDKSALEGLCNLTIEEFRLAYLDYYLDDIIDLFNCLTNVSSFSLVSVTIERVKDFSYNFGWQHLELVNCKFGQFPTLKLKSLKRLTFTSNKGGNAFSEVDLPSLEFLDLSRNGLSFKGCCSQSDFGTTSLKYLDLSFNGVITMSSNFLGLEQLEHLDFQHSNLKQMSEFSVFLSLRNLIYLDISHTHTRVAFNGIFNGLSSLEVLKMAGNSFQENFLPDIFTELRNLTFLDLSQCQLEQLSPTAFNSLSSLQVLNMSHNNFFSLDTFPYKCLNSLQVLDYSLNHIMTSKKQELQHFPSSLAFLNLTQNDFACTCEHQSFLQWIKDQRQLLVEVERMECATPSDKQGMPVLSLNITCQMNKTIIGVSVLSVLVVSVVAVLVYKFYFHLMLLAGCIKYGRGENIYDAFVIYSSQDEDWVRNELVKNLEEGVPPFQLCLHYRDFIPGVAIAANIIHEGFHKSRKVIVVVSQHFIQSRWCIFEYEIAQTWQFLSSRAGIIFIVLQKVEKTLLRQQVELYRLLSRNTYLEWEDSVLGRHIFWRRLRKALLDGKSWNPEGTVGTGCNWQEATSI
Sequence of TLR4 (Q9Y6Y9 17-160 partner limits assumed): as the sequence (Q9Y6Y9 17-160 partner limits assumed) above
T3 sequence (O00206 24-631, chain 1 of 2): as the sequence (O00206 24-631 limits assumed) above
T3 sequence (Q9Y6Y9 19-160, chain 2 of 2): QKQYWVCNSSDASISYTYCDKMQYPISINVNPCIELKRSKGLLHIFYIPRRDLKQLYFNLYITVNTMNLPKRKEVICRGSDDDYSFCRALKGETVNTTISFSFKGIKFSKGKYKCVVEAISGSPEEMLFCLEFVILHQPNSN

## recombinant human TLR4/myeloid differentiation factor 2 (MD-2) complex (from UniProt O00206 24-631; Q9Y6Y9 19-160)
[1]
  Kd: 270 nM
[2]
  Kd: 229 nM
[3]
  Kd: 90.6 nM
[4]
  Kd: 18.9 nM

## LDREANLTSSVTILPLPLQNATVEAGTR [95-122]
TLR4/MD-2 complex
  Binding of TLR4/MD-2 to coated protein/peptide (in words): only minimal interaction

## NE: neutrophil elastase purified from human neutrophils
TLR4/MD-2 complex
  Binding of TLR4/MD-2 to coated protein/peptide (in words): did not significantly interact

## CG: cathepsin G purified from human neutrophils
TLR4/MD-2 complex
  Binding of TLR4/MD-2 to coated protein/peptide (in words): did not significantly interact

## B1
TLR4/MD-2 complex
  Binding of TLR4/MD-2 to coated protein/peptide (in words): low, but specific, interaction
TLR4/MD-2 complex; Kd 98 nM versus Kd 9.2 nM
  Fold lower affinity for TLR4 than for S100A9: ~10 fold
TLR4
  Fold higher concentration at which TLR4 activation begins, versus S100A9: approximately 100 fold
TLR4; 24 h, SEAP
  Concentration at which activation of TLR4 begins: 100 nM
[5]; CAP37 0.01 nM preincubated 1 hour with 10-nM S100A9, from 50% to 30%
  Decrease of TLR4 activation by S100A9: ~20%
[5]; CAP37 10 nM preincubated 1 hour with 10-nM S100A9
  Decrease of TLR4 activation by S100A9: 10%
[5]; CAP37 1 µM preincubated 1 hour with 10-nM S100A9
  Decrease of TLR4 activation by S100A9: no decrease
S100A8
  Interaction between CAP37 and S100A8 (in words): specific, but low, interaction
[6]
  Kd: 98 nM

B2: recombinant human S100 calcium-binding protein A9 (S100A9), C-terminus 8-His tag (natural protein, UniProt P06702 1-114, looked up)
chain: MTCKMSQLERNIETIINTFHQYSVKLGHPDTLNQGEFKELVRKDLQNFLKKENKNEKVIEHIMEDLDTNADKQLSFEEFIMLMARLTWASHEKMHEGDEGPGHHHKPGLGEGTP
[7]
  Kd: 23.5 nM
[8]
  Kd: 37.3 nM
[9]
  Kd: 43.8 nM
[10]
  Kd: 22.3 nM
[11]
  Kd: 9.2 nM
[12]
  binding at 10 nM S100A9 relative to its binding to CAP37: 2 fold

## B3
[13]
  binding result: binds
